Series [1] has as its system MS2 coat protein. In words: apparent Kd, MS2 coat protein; higher = weaker binding; RNA-MaP array. The essentials: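 In Tris-HCl pH 7.5 buffer with KCl, MgCl2, BSA, DTT, tRNA and Tween20, with or without input ligand, fluorescently labeled MS2 coat protein at 1.5 nM to 3 μM was incubated at room temperature with designed RNAs. The RNAs had been transcribed on an Illumina sequencing chip from sequenced DNA templates, and incubation ran 0.8–1.5 h at the lowest to 10–20 min at the highest concentrations. Apparent Kd is the median of binding-curve fits for individual clusters. Designs measured on fewer than 10 clusters were excluded.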

The test system of series [2] is MS2 coat protein. In words: apparent Kd, MS2 coat protein; higher = weaker binding; RNA-MaP array; FMN 200 µM where present. The procedure, abridged: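 Two titrations, one without ligand and one with constant ligand, were run with SNAP-549-labelled MS2 coat protein from 0.7 or 1.5 nM, doubling to 3 µM. The targets were designs transcribed by stalled E. coli RNA polymerase on Illumina sequencing-chip clusters, in 100 mM Tris-HCl pH 7.5, 80 mM KCl, 4 mM MgCl2, BSA, DTT, yeast tRNA and Tween-20. The apparent Kd is the median of filtered per-cluster binding-curve fits, with green signal normalised to red-channel RNA signal and control-cluster median Fmax.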

[3] abbreviates: designed as: OFF switch for flavin mononucleotide, no ligand.
Where [4] appears, read: ligand present: flavin mononucleotide, designed as: OFF switch for flavin mononucleotide.
Setting [5] is: designed as: ON switch for flavin mononucleotide, no ligand.
[6] abbreviates: ligand present: flavin mononucleotide, designed as: ON switch for flavin mononucleotide.

The values that follow come from the EternaBench riboswitch data.

Take “AUCUACGUGGGUGAUACCAGCUGGUUAGUACACAUGAGGAUCACCCAUGUGCAGGCAGGCAGCCCUUGGCAGCACCGCAGUGGCU”: the “apparent Kd” value in the series with MS2 coat protein [1] (designed as: ON switch for theophylline, no ligand) turned out to be 120 nM; in the series with MS2 coat protein [1] (ligand present: theophylline, designed as: ON switch for theophylline) it was 35 nM.

Take “AUUGCCCAAGGAUAUCUAUUUAGAAACAUGAGGAUCACCCAUGUCAUAAUGUUAGGCUCAAGAGAAGGUGGAAGCU”: the figures for the “apparent Kd” value in the series on MS2 coat protein [1] (setting [3]) and in the series with MS2 coat protein [1] (setting [4]) were 8.33 nM and 8.37 nM, respectively.

For the sequence “AACACAACAUGAAACAUGAGGAUCACCCAUGUUGUUUGUAAUCAGGAUAUGAUCUCAAGAAUGAAUUAGAAGGGAUAUGGAUUU”, the “apparent Kd” value in the series with MS2 coat protein [2] (setting [5]) was found to be 31.8 nM; in the series with MS2 coat protein [2] (setting [6]), 39.6 nM.

On to “GCGCCGCAGCGGUACACGAGACAUGAGGAUCACCCAUGUGACAGAAGGGACUUGUUAAAGGUAGGUCAGGAUAUGUCUUAAAAG”, for which the figures for the “apparent Kd” value in the series on MS2 coat protein [2] (setting [5]) and in the series with MS2 coat protein [2] (setting [6]) were 184 nM and 56.5 nM, respectively.

“CUGCCGUAGGAGAAGGACGGCGGGUUAUUUUUGUACAUGAGGAUCACCCAUGUAGGAUAUCCUACGUCAGGCAACCUACUACAG”: the “apparent Kd” value is 7.26 nM in the series with MS2 coat protein [2] (setting [3]) and 10.2 nM with MS2 coat protein [2] (setting [4]).

For the sequence “ACCAAGCUAGGAUAUGCUUGGGCUCAAAUAAAUAAACACAAACAUGAGGAUCACCCAUGUAGAAGGAGCUUGCU”, the figures for the “apparent Kd” value in the series with MS2 coat protein [2] (setting [3]) and with MS2 coat protein [2] (setting [4]) were 12.4 nM and 15.5 nM, respectively.

For the sequence “AAAAAGCGAGGAUAUACAUGAGGAUCACCCAUGUCAAAAGAAUAUAAAGAAAUAGGAAGUAGAAGGCGCAAAAA”, the entries for the “apparent Kd” value in the series on MS2 coat protein [2] (setting [3]) and with MS2 coat protein [2] (setting [4]) were 55.9 nM and 56 nM, respectively.

For the sequence “GUGUAGCAAGGAUAUACAUGAGGAUCACCCAUGUGAAUAAGAUAGAAUAAGAUAAAGUGUAGAAGGUGCAGUGU”, the “apparent Kd” value with MS2 coat protein [2] (setting [3]) turned out to be 39 nM; with MS2 coat protein [2] (setting [4]), 34.4 nM.

As to “UACGCGUAGGAGAAGGGCCCACUAUAGGGUAAGUGCUGUUCUCACAUGAGGAUCACCCAUGUGCGGCAGGAUAUCCACGCGUGC”, the “apparent Kd” value worked out at 11.6 nM in the series on MS2 coat protein [2] (setting [3]) and 66.7 nM in the series on MS2 coat protein [2] (setting [4]).

For the sequence “GUUAAUUAGUGAGGAUAUACAUAAUUUAAUACUGUAGAAGGCACAAUCCUCAAGACAUGAGGAUCACCCAUGUGAUAAUAAGCU”, the “apparent Kd” value in the series on MS2 coat protein [2] (setting [3]) was found to be 34.9 nM; in the series on MS2 coat protein [2] (setting [4]), 174 nM.

Regarding “GGAAAACAUGAGGAUCACCCAUGUGAGGAUAUCGAUGUCCAAAAACCAGUGCGGGACUCGAGAAGGCACUUGGA”, the “apparent Kd” value came out at 49.1 nM in the series on MS2 coat protein [2] (setting [3]) and 26.3 nM with MS2 coat protein [2] (setting [4]).

Turning to “CGUCCGUGGGUAGUGAUCGUACAUGAGGAUCACCCAUGUGGGAAGGAUAUGCAUGCACGUGGACAGCAGAAGGUCCCACAACAA”, the “apparent Kd” value stood at 154 nM in the series with MS2 coat protein [2] (setting [3]) and 86 nM with MS2 coat protein [2] (setting [4]).

As for “UGCGCUGAGGGAGGAUAUGACAUGAGGAUCACCCAUGUGAUAGGUUUCUUGUCAGAAGGCCCGCGUGUACCGAAUUAGGUUCGC”, the “apparent Kd” value with MS2 coat protein [2] (setting [3]) stood at 55.6 nM; in the series with MS2 coat protein [2] (setting [4]), 404 nM.

Turning to “GGCGGUCCUUAAUGCACCUGCACAUGAGGAUCACCCAUGUACAGAAGGGCCAGCACCGAAGUAUGGCAGGAUAUGUCGCACGAG”, the “apparent Kd” value was found to be 7.56 nM in the series on MS2 coat protein [2] (setting [3]) and 10.1 nM in the series on MS2 coat protein [2] (setting [4]).

For the sequence “GGAGCACACAUUAACAUGAGGAUCACCCAUGUCAAAAGACAUGAGGAUAUGGAUCCGAAAAGGAUCCAGAAGGCAUGGAGCUCC”, the figures for the “apparent Kd” value in the series on MS2 coat protein [2] (setting [5]) and in the series with MS2 coat protein [2] (setting [6]) were 169 nM and 10.5 nM, respectively.

As to “AAAACGUGAGGAUAUGCACCAACCAAGGUUUUUCGGGUACGACAUGAGGAUCACCCAUGUAGAAGGCACGCAAA”, the “apparent Kd” value stood at 26.4 nM in the series with MS2 coat protein [2] (setting [3]) and 32 nM with MS2 coat protein [2] (setting [4]).

Regarding “GGAAAGUCAGGAUAUGGAUAAUAAAUACAAAUAGAAACAAACCAGAAGGGACAUGAGGAUCACCCAUGUAAACA”, the “apparent Kd” value is 24.1 nM in the series with MS2 coat protein [2] (setting [3]) and 23.1 nM with MS2 coat protein [2] (setting [4]).

As for “CUGUAGAUAUCAGGAUAUCUAUUUCCUACAUGAGGAUCACCCAUGUAGAUGAUCACCCAUGUAAAGGAGAAGGGAUAUCUAUAG”, the “apparent Kd” value came out at 342 nM with MS2 coat protein [2] (setting [5]) and 180 nM in the series on MS2 coat protein [2] (setting [6]).

“GCCACAAGGGCAGGAUAUGAACUUAAUGGCAGUUUAGAAGGGUCACUCGUGGGUUAAAAUCACAUGAGGAUCACCCAUGUAUAG”: the “apparent Kd” value with MS2 coat protein [2] (setting [5]) is 664 nM; with MS2 coat protein [2] (setting [6]), 84.7 nM.

With “GUUAGCGCAGGAUAUACAUGAGGAUCACCCAUGUCCUCAUGCGUUAAAGAGGUGAUCCGUAGAAGGGUGUAAAC”, the “apparent Kd” value in the series on MS2 coat protein [2] (setting [3]) was found to be 180 nM; in the series with MS2 coat protein [2] (setting [4]), 250 nM.

Turning to “UGGAUCAUCGGAGGAUAUCAUGUAAAUACAUGAGGAUCACCCAUGUCGAUGGAGACAUCGGAGAUUGAGAAGGCCGAUGAUCCU”, the “apparent Kd” value in the series on MS2 coat protein [2] (setting [5]) came out at 437 nM; in the series on MS2 coat protein [2] (setting [6]), 25.7 nM.

Regarding “ACGUAUCAUGUCAGGAUAUAGCUAGCUACGGCUAGCUAGAAGGGACAUGAGGAUCACCCAUGUCAAAGAUACGU”, the “apparent Kd” value in the series with MS2 coat protein [2] (setting [3]) was 14 nM; in the series on MS2 coat protein [2] (setting [4]) it was 19 nM.

“AAAUGCCUGUCGAUGCUCGACAUGAGGAUCACCCAUGUAUAGCAGGAUAUGCAGACCUGACUCGUGCAGAAGGGCUAUACCUAA”: the “apparent Kd” value was 12.6 nM in the series with MS2 coat protein [2] (setting [3]) and 64.3 nM with MS2 coat protein [2] (setting [4]).

A word on the apparent Kd: it is the concentration giving half-maximal binding under the conditions of the assay.
